From ChEMBL document CHEMBL2401708, “Superior anticancer activity of halogenated chalcones and flavonols over the natural flavonol quercetin” (Eur J Med Chem, 2013)
Calls of active or inactive are those of the source. The rule behind the calls is not given here.

Assays:
HCT-116 [1] = test: Cytotoxicity against human HCT116 cells assessed as cell viability after 48 hrs by MTT assay; type: functional, cell-based; details: HCT-116, 48 h
Method in brief: (§1)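 HCT116 cells seeded in 24-well plates two days prior, treated 48 h in fresh complete medium (DMSO ≤0.5% v/v; DMSO-only control); MTT 0.5 mg/ml final added for last hour, formazan dissolved in DMSO:ethanol 50:50, A570 minus A690; viability as % of control; IC50 from 2.5–20 range dose-response; mean ± SEM of 4 independent experiments.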

HCT-116 [2] = test: Cytotoxicity against human HCT116 cells assessed as cell viability at 10 uM after 48 hrs by MTT assay relative to control; type: functional; details: HCT-116, 48 h, read-out: Activity; method in brief: as §1
HCT-116 [3] = test: Cytotoxicity against human HCT116 cells assessed as cell viability at 15 uM after 48 hrs by MTT assay relative to control; type: functional; details: HCT-116, 48 h, read-out: Activity; method in brief: as §1
HCT-116 [4] = test: Cell cycle arrest in human HCT116 cells assessed as accumulation at S and G2/M phase at IC50 after 48 hrs by flow cytometry analysis; type: functional, cell-based
Method in brief: (§2)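 HCT116 cells (RPMI 1640, 6% FBS, 37 °C, 5% CO2) seeded two days ahead, exposed 48 h; floating plus attached cells collected by trypsinization, fixed in 70% ethanol at 4 °C 15 min, stained with PI/RNase A at 37 °C 15 min; ≥40 000 single cells counted by flow cytometry; phases fitted by Watson Pragmatic model; 3 independent experiments.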

HCT-116 [5] = test: Induction of apoptosis in human HCT116 cells assessed as nuclear condensation after 48 hrs by fluorescence microscopic analysis; type: functional, cell-based
Method in brief: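 After 48 h exposure, floating and attached cells harvested, fixed in 4% paraformaldehyde 15 min at room temperature, cytospun onto polylysine slides, Hoechst-stained; apoptotic fraction = condensed nuclei over total nuclei, >500 cells per slide counted by fluorescence microscopy; mean ± SEM of ≥3 independent experiments.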

HCT-116 [6] = test: Cell cycle arrest in human HCT116 cells assessed as accumulation at sub-G1 phase at 10 to 15 uM after 48 hrs by flow cytometry analysis; type: functional, cell-based; method in brief: as §2
HCT-116 [7] = test: Cell cycle arrest in human HCT116 cells assessed as accumulation at S and G2/M phase at 10 to 15 uM after 48 hrs by flow cytometry analysis; type: functional, cell-based; method in brief: as §2
HCT-116 [8] = test: Induction of apoptosis in human HCT116 cells assessed as cleavage of PARP1 at 10 to 15 uM after 48 hrs by Western blot analysis; type: functional, cell-based
Method in brief: (§3)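 Cells seeded two days before 48 h exposure; floating and attached cells harvested, lysed in ice-cold RIPA with PMSF, phosphatase and protease inhibitors; 20 µg protein by SDS-PAGE, PVDF transfer, milk blocking, primary antibody (p53 DO-1, p27 C-19, PARP-1 F-2) overnight, HRP secondary, chemiluminescence; band intensity quantified, β-actin loading control.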

HCT-116 [9] = test: Induction of morphological changes in human HCT116 cells assessed as floating cells at 15 to 100 uM after 48 hrs by microscopic analysis; type: functional, cell-based
HCT-116 [10] = test: Cell cycle arrest in human HCT116 cells assessed as increase of p53 expression at 5 to 10 uM after 48 hrs by Western blot analysis; type: functional, cell-based; method in brief: as §3
HCT-116 [11] = test: Induction of apoptosis in human HCT116 cells assessed as cleavage of PARP1 at 5 to 10 uM after 48 hrs by Western blot analysis; type: functional, cell-based; method in brief: as §3
HCT-116 [12] = test: Cell cycle arrest in human HCT116 cells assessed as increase of p27 expression at 5 to 10 uM after 48 hrs by Western blot analysis; type: functional, cell-based; method in brief: as §3
HCT-116 [13] = test: Cell cycle arrest in human HCT116 cells assessed as accumulation at S and G2/M phase at 5 to 10 uM after 48 hrs by flow cytometry analysis; type: functional, cell-based; method in brief: as §2
HCT-116 [14] = test: Cell cycle arrest in human HCT116 cells assessed as accumulation at sub-G1 phase at 5 to 10 uM after 48 hrs by flow cytometry analysis; type: functional, cell-based; method in brief: as §2
HCT-116 [15] = test: Induction of morphological changes in human HCT116 cells assessed as floating cells at 10 to 100 uM after 48 hrs by microscopic analysis; type: functional, cell-based
HCT-116 [16] = test: Cytotoxicity against human HCT116 cells assessed as cell viability at 30 uM after 48 hrs by MTT assay relative to control; type: functional; details: HCT-116, 48 h, read-out: Activity
Method in brief: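 HCT116 cells grown in RPMI 1640 with 6% FBS, 0.1 mM sodium pyruvate and 10 mM HEPES at 37 °C in 5% CO2, seeded at 70 000 cells/mL two days before treatment. Exposure 48 h in fresh complete medium, DMSO ≤0.5% (v/v), DMSO-only controls. MTT (0.5 mg/ml final) added for the last hour, formazan dissolved in DMSO:ethanol 50:50, A570 minus A690. Viability given as % of control; mean ± SEM of 4 independent experiments; Student's t-test.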

HCT-116 [17] = test: Cell cycle arrest in human HCT116 cells assessed as accumulation at S and G2/M phase at 15 uM after 48 hrs by flow cytometry analysis; type: functional, cell-based; method in brief: as §2

## O=c1c(O)c(-c2cccc(Br)c2)oc2ccccc12
HCT-116 [1]
  IC50: 7.5 µM
HCT-116 [2]
  viability at 10 µM: 37.6%
HCT-116 [3]
  viability at 15 µM: 29.2%

## Cc1cccc(-c2oc3ccccc3c(=O)c2O)c1
HCT-116 [3]
  viability at 15 µM: 38.7%

## O=c1c(O)c(-c2cccc(Cl)c2)oc2ccccc12
HCT-116 [1]
  IC50: 8.1 µM
HCT-116 [2]
  viability at 10 µM: 43.8%
HCT-116 [3]
  viability at 15 µM: 32.9%

## Cc1ccc(-c2oc3ccccc3c(=O)c2O)cc1
HCT-116 [3]
  viability at 15 µM: 59.3%

## Cc1ccc(/C=C/C(=O)c2ccccc2O)cc1
HCT-116 [3]
  viability at 15 µM: 89.1%

## COc1cccc(-c2oc3ccccc3c(=O)c2O)c1
HCT-116 [3]
  viability at 15 µM: 39.5%

## O=C(/C=C/c1cccc(Br)c1)c1ccccc1O
HCT-116 [1]
  IC50: 10.9 µM
HCT-116 [2]
  viability at 10 µM: 48.4%
HCT-116 [4]
  Activity: Active
HCT-116 [5]
  Activity: Dose-dependent effect
HCT-116 [6]
  Activity: Active
HCT-116 [7]
  Activity: Active
HCT-116 [3]
  viability at 15 µM: 29.6%
HCT-116 [8]
  Activity: Active
HCT-116 [9]
  Activity: Active

## O=C(/C=C/c1ccccc1)c1ccccc1O [2'-HYDROXYCHALCONE]
HCT-116 [3]
  viability at 15 µM: 91.7%

## COc1ccc(/C=C/C(=O)c2ccccc2O)cc1
HCT-116 [3]
  viability at 15 µM: 89.1%

## COc1ccc(-c2oc3ccccc3c(=O)c2O)cc1OC [3-HYDROXY-3',4'-DIMETHOXYFLAVONE]
HCT-116 [3]
  viability at 15 µM: 78.1%

## COc1cc(/C=C/C(=O)c2ccccc2O)cc(OC)c1OC
HCT-116 [3]
  viability at 15 µM: 83.7%

## O=C(/C=C/c1ccc(Cl)cc1)c1ccccc1O
HCT-116 [1]
  IC50: 20.9 µM
HCT-116 [2]
  viability at 10 µM: 84.8%
HCT-116 [3]
  viability at 15 µM: 69.1%

## O=C(/C=C/c1ccc(F)cc1)c1ccccc1O
HCT-116 [1]
  IC50: 20.5 µM
HCT-116 [2]
  viability at 10 µM: 85.2%
HCT-116 [3]
  viability at 15 µM: 74.9%

## COc1cc(-c2oc3ccccc3c(=O)c2O)cc(OC)c1OC
HCT-116 [3]
  viability at 15 µM: 70%

## COc1ccc(-c2oc3ccccc3c(=O)c2O)cc1
HCT-116 [3]
  viability at 15 µM: 96%

## O=c1c(O)c(-c2ccc(Br)cc2)oc2ccccc12
HCT-116 [10]
  Activity: Active
HCT-116 [1]
  IC50: 4.6 µM
HCT-116 [2]
  viability at 10 µM: 32.8%
HCT-116 [4]
  Activity: Active
HCT-116 [5]
  Activity: Dose-dependent effect
HCT-116 [3]
  viability at 15 µM: 29.2%
HCT-116 [11]
  Activity: Active
HCT-116 [12]
  Activity: Active
HCT-116 [13]
  Activity: Active
HCT-116 [14]
  Activity: Active
HCT-116 [15]
  Activity: Active

## O=c1c(O)c(-c2ccc(O)c(O)c2)oc2cc(O)cc(O)c12 [QUERCETIN]
HCT-116 [16]
  viability at 30 µM: 59.7%

## COc1cccc(/C=C/C(=O)c2ccccc2O)c1
HCT-116 [3]
  viability at 15 µM: 89.6%

## COc1cccc(/C=C/C(=O)c2ccccc2O)c1O
HCT-116 [3]
  viability at 15 µM: 84.7%

## COc1ccccc1-c1oc2ccccc2c(=O)c1O
HCT-116 [3]
  viability at 15 µM: 89.1%

## O=c1c(O)c(-c2ccccc2)oc2ccccc12 [FLAVONOL]
HCT-116 [3]
  viability at 15 µM: 64.6%

## O=C(/C=C/c1cccc(Cl)c1)c1ccccc1O
HCT-116 [1]
  IC50: 13.2 µM
HCT-116 [2]
  viability at 10 µM: 75.8%
HCT-116 [3]
  viability at 15 µM: 37.5%

## COc1ccc(OC)c(-c2oc3ccccc3c(=O)c2O)c1
HCT-116 [3]
  viability at 15 µM: 76.6%

## O=c1c(O)c(-c2ccc(Cl)cc2)oc2ccccc12
HCT-116 [1]
  IC50: 6.8 µM
HCT-116 [2]
  viability at 10 µM: 40.8%
HCT-116 [3]
  viability at 15 µM: 38%

## O=C(/C=C/c1ccc(C(F)(F)F)cc1)c1ccccc1O
HCT-116 [17]
  Activity: inactive
HCT-116 [3]
  viability at 15 µM: 85.1%
HCT-116 [9]
  Activity: Active

## O=C(/C=C/c1cccc(F)c1)c1ccccc1O
HCT-116 [1]
  IC50: 14.5 µM
HCT-116 [2]
  viability at 10 µM: 90.2%
HCT-116 [3]
  viability at 15 µM: 45.3%

## O=C(/C=C/c1ccc(Br)cc1)c1ccccc1O
HCT-116 [1]
  IC50: 19.1 µM
HCT-116 [2]
  viability at 10 µM: 85.5%
HCT-116 [3]
  viability at 15 µM: 68.4%

## Cc1cccc(/C=C/C(=O)c2ccccc2O)c1
HCT-116 [3]
  viability at 15 µM: 85.9%

## O=c1c(O)c(-c2ccc(F)cc2)oc2ccccc12
HCT-116 [1]
  IC50: 14.4 µM
HCT-116 [2]
  viability at 10 µM: 61.1%
HCT-116 [3]
  viability at 15 µM: 49.2%

## O=c1c(O)c(-c2cccc(F)c2)oc2ccccc12
HCT-116 [1]
  IC50: 13 µM
HCT-116 [2]
  viability at 10 µM: 60.9%
HCT-116 [3]
  viability at 15 µM: 45.9%

## COc1cc(OC)c(/C=C/C(=O)c2ccccc2O)c(OC)c1
HCT-116 [3]
  viability at 15 µM: 91.1%
